Consider 54 sequences from the array DNA melting data of Ke et al. (doi:10.1101/2024.01.08.574731).

Data set [1] in a line: folding enthalpy; higher = less favourable; fluorescence melt of hairpins on a sequencing array, two-state fit. Particulars: sodium 0.088 M. The procedure, abridged:
(§1)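 Library hairpins on a sequenced MiSeq flow cell carried annealed Cy3 and quencher oligos, and their Cy3 fluorescence was imaged in 50 mM Na-HEPES pH 8.0 with 25 mM NaCl, in 2.5 °C steps up to 60 °C. Signals were normalised to Cy3 before quenching and to control constructs. Melting temperature and folding enthalpy were obtained from bootstrapped two-state fits, combined by inverse-variance weighting across four replicates, and the fitted temperatures were then raised by 9.35 °C to match UV melts.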

The nature of data set [2]: melting temperature; fluorescence melt of hairpins on a sequencing array, two-state fit, raised by 9.35 °C to match UV melts. As to conditions: sodium 0.088 M. The procedure, abridged: as §1

GAGCCCGGAAACGAGCCC (.((.((....)).)).): the folding enthalpy in data set [1] was -14 kcal/mol. Moreover, in data set [2], the Tm worked out at 29.1 °C.

Consider GAGCCGACGAAAGTCCTC (((..(((....)))))), for which the folding enthalpy in data set [1] is -8.43 kcal/mol. Further, the Tm in data set [2] was found to be 27.9 °C.

Consider GAGCCGCGAAAGCGACTC (((.(((....))).))), for which the folding enthalpy in data set [1] was -26.2 kcal/mol. In data set [2], the Tm is 65.3 °C.

Regarding GAGCCGGGAAACCGACTC (((.(((....))).))), in data set [1], the folding enthalpy is -42.8 kcal/mol. Also, the Tm in data set [2] was 49.5 °C.

As for GAGCGACGAAAGTCACTC (((.(((....))).))), the folding enthalpy in data set [1] is -25.9 kcal/mol. Moreover, the Tm in data set [2] turned out to be 52.2 °C.

Consider GAGCGCGGAAACACGCCC (.(((.(....).))).), for which the folding enthalpy in data set [1] is -12 kcal/mol. In addition, in data set [2], the Tm was 38.4 °C.

As for GAGCGCGGAAACACGCTC (((((.(....).))))), in data set [1], the folding enthalpy is -41.1 kcal/mol. The Tm in data set [2] came out at 56.2 °C.

Take GAGCGGCGAAAGCCACTC (((.(((....))).))): the folding enthalpy in data set [1] was -24.5 kcal/mol. Moreover, the Tm in data set [2] was 58 °C.

For GAGCGTGCGAAAGCACTC (((..(((....)))))), the folding enthalpy in data set [1] was -5.83 kcal/mol. In data set [2], the Tm stood at 26.9 °C.

For GAGCGTGGAAACACACCC (.(.(((....))).).), the folding enthalpy in data set [1] was -18.9 kcal/mol. Besides, the Tm in data set [2] was 25.4 °C.

As for GAGCTAGGAAACTGGCTC ((((.((....)).)))), in data set [1], the folding enthalpy was -36.2 kcal/mol. Moreover, the Tm in data set [2] was 51.9 °C.

In the case of GAGCTCACGAAAGTGCTC (((..(((....)))))), the folding enthalpy in data set [1] is -20.8 kcal/mol. In data set [2], the Tm was found to be 44.4 °C.

Regarding GAGCTCGGAAACGAACTC (((.(((....))).))), in data set [1], the folding enthalpy was -28.6 kcal/mol. The Tm in data set [2] stood at 44.9 °C.

With GAGCTGCGAAAGCATCTC (((.(((....))).))), the folding enthalpy in data set [1] was -29.4 kcal/mol. Further, in data set [2], the Tm worked out at 46.8 °C.

GAGCTGGGAAACCAGCCC (.(((((....))))).): in data set [1], the folding enthalpy is -11.4 kcal/mol. For the same sequence, the Tm in data set [2] came to 46.9 °C.

GAGCTGGGAAACCGGTTC ((.(.((....)).).)): the folding enthalpy in data set [1] is -23.3 kcal/mol. Also, in data set [2], the Tm worked out at 35.7 °C.

As to GAGCTTGGAAACAAACTC (((.(((....))).))), in data set [1], the folding enthalpy is -23.9 kcal/mol. In data set [2], the Tm worked out at 35.8 °C.

Consider GAGGAAACGAAAGTTCTC (((..(((....)))))), for which the folding enthalpy in data set [1] is -13.3 kcal/mol. Moreover, the Tm in data set [2] was 24.6 °C.

Regarding GAGGAAGGAAACTTCCCC (.(((((....))))).), the folding enthalpy in data set [1] was -11 kcal/mol. In data set [2], the Tm came to 35.2 °C.

As for GAGGAAGGAAACTTTCTC (((.(((....))).))), in data set [1], the folding enthalpy was -28.9 kcal/mol. Further, in data set [2], the Tm came out at 35.3 °C.

Regarding GAGGACCCGAAAGGGCTC (((..(((....)))))), the folding enthalpy in data set [1] is -12 kcal/mol. In data set [2], the Tm was found to be 33.9 °C.

Regarding GAGGACCGAAAGGTTCTC (((.(((....))).))), in data set [1], the folding enthalpy was -35.2 kcal/mol. The Tm in data set [2] amounted to 59.4 °C.

GAGGACGAAAGTCACCTC ((((((....)))..))): the folding enthalpy in data set [1] was -12.9 kcal/mol. Besides, the Tm in data set [2] was 36.2 °C.

With GAGGACGAAAGTCGGCTC ((((((....)))..))), in data set [1], the folding enthalpy is -16.7 kcal/mol. Besides, in data set [2], the Tm was determined as 45.6 °C.

For the sequence GAGGAGCCGAAAGGCCTC (((..(((....)))))), in data set [1], the folding enthalpy is -11.5 kcal/mol. Also, in data set [2], the Tm amounted to 41.9 °C.

Consider GAGGAGCGAAAGCTTCTC (((.(((....))).))), for which, in data set [1], the folding enthalpy is -33.2 kcal/mol. Further, the Tm in data set [2] was determined as 57.2 °C.

As to GAGGAGGGAAACCTCCTC (((((((....))))))), in data set [1], the folding enthalpy is -33.4 kcal/mol. Moreover, the Tm in data set [2] was 65.3 °C.

For the sequence GAGGATACGAAAGTACTC (((..(((....)))))), the folding enthalpy in data set [1] was -9.94 kcal/mol. In addition, the Tm in data set [2] worked out at 26.8 °C.

GAGGATGCGAAAGCACTC (((..(((....)))))): in data set [1], the folding enthalpy was -14.2 kcal/mol. Besides, the Tm in data set [2] was 34.9 °C.

Regarding GAGGATGGAAACATCCTC (((((((....))))))), the folding enthalpy in data set [1] was -49.6 kcal/mol. For the same sequence, the Tm in data set [2] came out at 61.3 °C.

Turning to GAGGATGGAAACATCTTC ((.((((....)))).)), the folding enthalpy in data set [1] is -27.1 kcal/mol. Further, the Tm in data set [2] came to 38.1 °C.

Take GAGGATGGAAACATTCTC (((.(((....))).))): the folding enthalpy in data set [1] was -25.5 kcal/mol. In data set [2], the Tm was determined as 42.6 °C.

For GAGGCAGAAATGCCTC ((((((....)))))), in data set [1], the folding enthalpy is -37.8 kcal/mol. Moreover, the Tm in data set [2] came to 60.7 °C.

In the case of GAGGCCCCGAAAGGGCTC (((..(((....)))))), the folding enthalpy in data set [1] was -14.1 kcal/mol. Also, the Tm in data set [2] was determined as 50.7 °C.

Consider GAGGCCCGAAAGGGTCTC (((.(((....))).))), for which the folding enthalpy in data set [1] is -31.6 kcal/mol. Besides, the Tm in data set [2] was 67.4 °C.

With GAGGCCGAAAGGCACTC ((((((....))).))), the folding enthalpy in data set [1] is -14.5 kcal/mol. Moreover, the Tm in data set [2] came out at 54.1 °C.

Turning to GAGGCCGAAAGGCGCCTC ((((((....)))..))), in data set [1], the folding enthalpy is -12.4 kcal/mol. For the same sequence, the Tm in data set [2] was found to be 42 °C.

With GAGGCCGAAAGGCGGCTC ((((((....)))..))), the folding enthalpy in data set [1] is -12.8 kcal/mol. The Tm in data set [2] came out at 55.9 °C.

With GAGGCCGGAAACGGCCCC (.(((((....))))).), the folding enthalpy in data set [1] is -6.76 kcal/mol. Moreover, the Tm in data set [2] was determined as 51.2 °C.

For GAGGCGCGAAAGCGCTC (((.(((....)))))), in data set [1], the folding enthalpy is -7.37 kcal/mol. Moreover, the Tm in data set [2] was 46.6 °C.

Regarding GAGGCGGGAAACCGCTTC ((.((((....)))).)), the folding enthalpy in data set [1] was -15.9 kcal/mol. For the same sequence, the Tm in data set [2] turned out to be 51 °C.

As for GAGGCTACGAAAGTACTC (((..(((....)))))), the folding enthalpy in data set [1] is -10.2 kcal/mol. For the same sequence, in data set [2], the Tm is 23.8 °C.

In the case of GAGGCTGGAAACGGCTTC ((.((.(....).)).)), the folding enthalpy in data set [1] is -20.8 kcal/mol. Also, in data set [2], the Tm was 36.6 °C.

In the case of GAGGGCGAAAGCCGCCTC ((((((....)))..))), in data set [1], the folding enthalpy was -9.67 kcal/mol. In addition, the Tm in data set [2] worked out at 36.3 °C.

Regarding GAGGGCGAAAGCCTACTC ((((((....)))..))), the folding enthalpy in data set [1] is -11 kcal/mol. Further, in data set [2], the Tm turned out to be 41.1 °C.

As to GAGGGCGGAAACGCCTTC ((.((((....)))).)), in data set [1], the folding enthalpy is -13.8 kcal/mol. The Tm in data set [2] amounted to 50.5 °C.

GAGGGGCGAAAGCCGCTC (((.(((....))).))): in data set [1], the folding enthalpy is -30.6 kcal/mol. Besides, the Tm in data set [2] worked out at 69.3 °C.

Consider GAGGGGGGAAACCCCTTC ((.((((....)))).)), for which, in data set [1], the folding enthalpy is -12.5 kcal/mol. In data set [2], the Tm is 53.5 °C.

For the sequence GAGGTCCGAAAGGAGCTC (((.(((....))).))), in data set [1], the folding enthalpy was -35.5 kcal/mol. For the same sequence, the Tm in data set [2] was 69.3 °C.

GAGGTCGCGAAAGCGCTC (((..(((....)))))): in data set [1], the folding enthalpy is -9.53 kcal/mol. The Tm in data set [2] was found to be 35.1 °C.

Consider GAGGTGCGAAAGCACTC (((.(((....)))))), for which the folding enthalpy in data set [1] is -10 kcal/mol. Further, the Tm in data set [2] amounted to 48.3 °C.

As for GAGGTGGGAAACCACCCC (.(((((....))))).), the folding enthalpy in data set [1] was -10.7 kcal/mol. Further, in data set [2], the Tm came to 44.6 °C.

With GAGGTGGGAAACTGCCTC ((((..(....)..)))), the folding enthalpy in data set [1] is -31.5 kcal/mol. Besides, the Tm in data set [2] was determined as 42.7 °C.

With GAGGTTACGAAAGTACTC (((..(((....)))))), in data set [1], the folding enthalpy was -14.3 kcal/mol. Besides, the Tm in data set [2] worked out at 27.9 °C.
